Assay results: ChEMBL document CHEMBL3272288, “Cannabinoids. Synthesis and central nervous system activity of 8-substituted 10-hydroxy-5,5-dimethyl-5H-[1]benzopyrano[4,3-c]pyridine and derivatives” (1977)
The source made the active and inactive calls. The calls are words filed in the database; no cut-off is given here.

Columns and labels:
[1] = test system: Rattus norvegicus; experiment: Analgesic activity in po dosed Sprague-Dawley rat by tail flick assay; format: functional
[2] = test system: Felis catus; experiment: Sedative-hypnotic activity in cat assessed as change in total sleep time at 5 mg/kg, po after 12 hrs; format: functional
Outline: (§1)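 Total sleep time was recorded 12 h after drug, with two or more cats per dose. The value is the change in minutes from paired control experiments; a negative value means decreased sleep.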

[3] = test system: Rattus norvegicus; experiment: Hyperexcitability activity in Long-Evens black-hooded rat assessed as behavioral responses to tactile stimulation at 80 mg/kg, po; format: functional, organism-based; set-up: dose 80 mg/kg
Outline: (§2)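 Rats randomly split into groups of four, dosed orally, then held singly in a sound-attenuated room. At 1, 2, 3 and 4 h each was probed with a wooden rod and scored for exaggerated motor reaction, squeaking and biting (maximum 16 per response). Index is the summed score of the three responses divided by the maximum of 48.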

[4] = test system: Rattus norvegicus; experiment: Hyperexcitability activity in Long-Evens black-hooded rat assessed as behavioral responses to tactile stimulation at 20 mg/kg, po; format: functional, organism-based; set-up: dose 20 mg/kg; outline: as §2
[5] = test system: Mus musculus; experiment: Antidepressant activity in mouse assessed as potentiation of (+/-)Dopa-induced motor responses at 5 mg/kg, po challenged with Dopa after 4 hrs compound treatment; format: functional, organism-based; set-up: dose 5 mg/kg
[6] = test system: Rattus norvegicus; experiment: Antipsychotic activity in Long-Evens rat assessed as increase in methamphetamine-induced hyperactivity at 20 mg/kg, po; format: functional
[7] = test system: Rattus norvegicus; experiment: Antipsychotic activity in Long-Evens rat assessed as increase in methamphetamine-induced hyperactivity at 10 mg/kg, po; format: functional
[8] = test system: Rattus norvegicus; experiment: Antipsychotic activity in Long-Evens rat assessed as reduction in methamphetamine-induced hyperactivity at 10 mg/kg, po; format: functional
[9] = test system: Mus musculus; experiment: Antianxiety activity in albino BALB/cJ mouse assessed as decrease in foot shock-induced fighting behavior at 10 mg/kg, po by tranquilizer activity test; format: functional
[10] = test system: Rattus norvegicus; experiment: Hyperexcitability activity in Long-Evens black-hooded rat assessed as behavioral responses to tactile stimulation at 10 mg/kg, po; format: functional, organism-based; set-up: dose 10 mg/kg; outline: as §2
[11] = test system: Rattus norvegicus; experiment: Antianxiety activity in Long-Evens rat assessed as decrease in motor activity at 5 mg/kg, po by tranquilizer activity test; format: functional
[12] = test system: Rattus norvegicus; experiment: Antipsychotic activity in Long-Evens rat assessed as reduction in methamphetamine-induced hyperactivity at 5 mg/kg, po; format: functional
[13] = test system: Mus musculus; experiment: Analgesic activity in po dosed mouse assessed as inhibition of acetic acid-induced writhing; format: functional
[14] = test system: Canis familiaris; experiment: Antianxiety activity in po dosed beagle-like dog assessed as minimum dose required to produce moderate ataxia; format: functional, Canis lupus familiaris
Outline: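 Minimum dose producing ataxia, with two or more dogs per dose.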

[15] = test system: Rattus norvegicus; experiment: Antianxiety activity in Long-Evens rat assessed as decrease in motor activity at 2 mg/kg, po by tranquilizer activity test; format: functional
[16] = test system: Felis catus; experiment: Sedative-hypnotic activity in cat assessed as change in total sleep time at 2.5 mg/kg, po after 12 hrs; format: functional; outline: as §1
[17] = test system: Rattus norvegicus; experiment: Antipsychotic activity in Long-Evens rat assessed as reduction in methamphetamine-induced hyperactivity at 2 mg/kg, po; format: functional
[18] = test system: Mus musculus; experiment: Increase in foot shock-induced fighting behavior in albino BALB/cJ mouse at 5 mg/kg, po by tranquilizer activity test; format: functional
[19] = test system: Rattus norvegicus; experiment: Antianxiety activity in Long-Evens rat assessed as decrease in motor activity at 10 mg/kg, po by tranquilizer activity test; format: functional
[20] = test system: Mus musculus; experiment: Antianxiety activity in albino BALB/cJ mouse assessed as decrease in foot shock-induced fighting behavior at 5 mg/kg, po by tranquilizer activity test; format: functional
[21] = test system: Felis catus; experiment: Sedative-hypnotic activity in cat assessed as change in total sleep time at 0.1 mg/kg, po after 12 hrs; format: functional; outline: as §1
[22] = test system: Felis catus; experiment: Sedative-hypnotic activity in cat assessed as change in total sleep time at 0.5 mg/kg, po after 12 hrs; format: functional; outline: as §1

SMILES | ED50 [1] | Activity [3] | Activity [4] | Activity [5] | inhibition in vivo at 10 mg/kg [9] | Activity [10] | inhibition in vivo at 5 mg/kg [11] | inhibition in vivo at 5 mg/kg [12] | ED50 [13] | Activity [14] | inhibition in vivo at 10 mg/kg [19] | further results
CCCCCC(C)C(C)c1cc(OCCCN2CCOCC2)c2c(c1)OC(C)(C)c1ccncc1-2.Cl (stereo not drawn) | > 40 mg/kg | inactive | inactive | Active | – | – | – | – | – | – | – | Time [2]: -11 min; Activity [6]: 28%; Activity [7]: 13%
CCCCCC(C)C(C)c1cc(OCCCN2CCCCC2)c2c(c1)OC(C)(C)c1ccncc1-2.Cl (stereo not drawn) | > 40 mg/kg | inactive | inactive | Active | – | – | – | – | – | – | – | inhibition in vivo at 10 mg/kg [8]: 15%; Time [2]: -153 min
CC(CCCc1ccc(F)cc1)c1cc(O)c2c(c1)OC(C)(C)c1cc[n+]([O-])cc1-2 (stereo not drawn) | > 40 mg/kg | – | – | Active | 24% | inactive | 18% | 16% | > 10 mg/kg | – | – | –
CCCCCC(C)C(C)c1cc(OC(C)=O)c2c(c1)OC(C)(C)c1ccncc1-2 (stereo not drawn) | – | – | – | Active | 48% | – | 86% | 46% | 3.3 mg/kg | <5 mg/kg | – | inhibition in vivo at 2 mg/kg [15]: 43%
CCCCCC(C)C(C)c1cc(OCC2CC2)c2c(c1)OC(C)(C)c1ccncc1-2 (stereo not drawn) | > 40 mg/kg | inactive | inactive | Active | – | – | – | – | – | – | – | inhibition in vivo at 10 mg/kg [8]: 1%; Time [16]: 105 min
CCCCCC(C)C(C)c1cc(OC(=O)OCC)c2c(c1)OC(C)(C)c1ccncc1-2 (stereo not drawn) | – | – | – | Active | 12% | – | 93% | 66% | 5.2 mg/kg | – | – | inhibition in vivo at 2 mg/kg [17]: 37%
CCCCCC(C)C(C)c1cc(OC(=O)CCCN2CCCCC2)c2c(c1)OC(C)(C)c1ccncc1-2.Cl (stereo not drawn) | – | – | – | Active | – | Active | 43% | 40% | 4 mg/kg | – | 63% | Activity [18]: 3%
C#CCN1CCC2=C(C1)c1c(O)cc(C(C)C(C)CCCCC)cc1OC2(C)C (stereo not drawn) | 13.8 mg/kg | – | – | Active | – | – | – | 59% | 4.3 mg/kg | 1 mg/kg | 51% | inhibition in vivo at 5 mg/kg [20]: 48%; Time [21]: 100 min
C#CCN1CCC2=C(C1)c1c(O)cc(C(C)CCCc3ccc(F)cc3)cc1OC2(C)C (stereo not drawn) | 3.7 mg/kg | – | – | Active | 47% | Active | – | 25% | 5.3 mg/kg | 1 mg/kg | 57% | Time [22]: 99 min
